In article PMC2847389 (ACS nano, 2010):

Assay: Circulation retention / AuNP probe clearance in vivo
Parameters: species or system athymic nude mice
Conditions: i.v., within the first hour, normalised to 1 min post-injection, n = 5
In short: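 Male Nu/nu mice, 6-8 weeks old, anaesthetised with Avertin (240 mg/kg i.p.). Dosed i.v. by tail vein with 1 mg probe in 100 μl water, or the equivalent dye-labeled peptide in sterile water. Serum was taken at each time point after euthanasia. 100 μl serum was incubated with DTT (~286 mM final) for 16 h at RT. Q670 read at 644/670 nm. Mean ± s.d., n = 5.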

## Q670 (or BHQ2)-(His-Ser-Ser-Lys-Leu-Gln)-Cys [uncomplexed peptide]
  % of initial administered amount removed from serum: more than 90%
